One series addresses Integrin alpha-V/beta-3 (Homo sapiens, UniProt P05106+P06756). The series is described as follows: Inhibition of recombinant human integrin alphaV (31 to 992 residues) beta3 (27 to 718 residues) expressed in CHO cells preincubated for 15 mins followed by Cy3B-RGD probe addition and measured after 2 hrs by fluorescence polarization assay. A digest of the protocol:
(§1)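 Soluble purified human integrins from CHO cells, with 1 nM Cy3B-RGD probe, in 25 mM HEPES, 150 mM NaCl, 1 mM CHAPS, pH 7.4, at 20-22 °C. Final protein and cation: αvβ3 1 nM with 0.4 mM MgCl₂; αvβ5 4 nM with 0.1 mM MnCl₂; αvβ6 8 nM with MgCl₂; αvβ8 8 nM with MnCl₂. Read-out was polarization. pIC50 is mean ± SEM over test occasions.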

For a further series, the target named is Integrin alpha-V/beta-6 (Homo sapiens, UniProt P06756+P18564). The series is described as follows: Inhibition of recombinant human integrin alphaV (31 to 992 residues) beta6 (22 to 707 residues) expressed in CHO cells preincubated for 15 mins followed by Cy3B-RGD probe addition and measured after 2 hrs by fluorescence polarization assay. The method in brief:
as §1
(In general: Polarisation of emitted light reports the rotation of a fluorescent probe.)

The nature of series [1]: Inhibition of recombinant human integrin alphaV (31 to 992 residues) beta5 (24 to 719 residues) expressed in CHO cells preincubated for 15 mins followed by Cy3B-RGD probe addition and measured after 2 hrs by fluorescence polarization assay. The method in brief: as §1
Series [2] can be described thus: Inhibition of recombinant human integrin alphaV (31 to 992 residues) beta8 (43 to 684 residues) expressed in CHO cells preincubated for 15 mins followed by Cy3B-RGD probe addition and measured after 2 hrs by fluorescence polarization assay. The method in brief:
as §1

Series [3] is described as follows: Clearance in CD rat at 1 mg/kg, iv and 1 mg/kg, po measured up to 24 hrs by LC-MS/MS analysis. In kind it is ADME, organism-based. As to conditions: in vivo. A digest of the protocol: (§2)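 Two male CD rats per arm. IV: 1 mg/kg bolus via femoral vein in DMSO:PEG200:water (5:45:50). PO: 1 mg/kg by gavage in 0.5% methyl cellulose/0.2% Tween 80. Blood was taken by tail-vein cannula to 7 h and by venipuncture to 24 h. Plasma was extracted with acetonitrile plus internal standard, and drug measured by LC-MS/MS.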

Series [4] can be described thus: Half life in CD rat at 1 mg/kg, iv and 1 mg/kg, po measured up to 24 hrs by LC-MS/MS analysis. As to conditions: in vivo. The series is classed as ADME, organism-based. A digest of the protocol: as §2
Series [5] can be described thus: Permeability of the compound in pH 7.4 phosphate buffer measured after 3 hrs by artificial membrane permeability assay based LC-MS analysis. As to conditions: PAMPA, read-out: permeability. In kind it is ADME. A digest of the protocol:
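Bilayer of 1.8% egg phosphatidylcholine and 1% cholesterol in n-decane on filter inserts. Phosphate buffer was 50 mM Na₂HPO₄ with 0.5% hydroxypropyl-β-cyclodextrin, pH 7.4. Compound was added to the donor (bottom) well and incubated 3 h at room temperature. Donor and acceptor concentrations were measured by liquid chromatography.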
For orientation: PAMPA measures passive passage across an artificial lipid membrane.

Series [6] is described as follows: Volume of distribution at steady state in CD rat at 1 mg/kg, iv and 1 mg/kg, po measured up to 24 hrs by LC-MS/MS analysis. The series is classed as ADME, organism-based. As to conditions: in vivo, read-out: Vdss. The method in brief: as §2
Series [7] is described as follows: Oral bioavailability in CD rat at 1 mg/kg administered via gavage up to 24 hrs by LC-MS/MS analysis. The series is classed as ADME, organism-based. Particulars: in vivo. The method in brief:
as §2

From ChEMBL document CHEMBL4354806, “Discovery of an Orally Bioavailable Pan αv Integrin Inhibitor for Idiopathic Pulmonary Fibrosis” (J Med Chem, 2019) come the findings set out here.

On to `O=C(O)C[C@@H](Nc1ccc(OCCc2ccc3c(n2)NCCC3)nn1)c1cccc(Cl)c1`, for which the concentration for half-maximal inhibition (IC50) (usually the concentration needed to halve the response being measured) at Integrin alpha-V/beta-3 is 158 nM; at Integrin alpha-V/beta-6 it was 794 nM. Moreover, the negative logarithm of the IC50 (pIC50) – broadly, the negative decadic logarithm of the IC50, by convention in mol/L – in series [1] is 7.9; in series [2], 5.7.

Turning to `O=C(O)C[C@H](Nc1ccc(OCCc2ccc3c(n2)NCCC3)nn1)c1cccc(Cl)c1`, the IC50 on Integrin alpha-V/beta-3 was 0.794 nM; on Integrin alpha-V/beta-6, 6.31 nM. In addition, the negative-log IC50 (pIC50) is given as 8.9 in series [1] and 8.1 in series [2].

Turning to `O=C(O)CC(Nc1ccc(OCCc2ccc3c(n2)NCCC3)nc1)c1cccc(Cl)c1` (racemic), the values for the IC50 at Integrin alpha-V/beta-3 and at Integrin alpha-V/beta-6 were 12.6 nM and 398 nM, respectively. Further, the values for the pIC50 in [1] and in series [2] were 7.8 and 6, respectively.

In the case of `O=C(O)CC(Nc1cnc(OCCc2ccc3c(n2)NCCC3)nc1)c1cccc(Cl)c1` (racemic), the IC50 was 50.1 nM on Integrin alpha-V/beta-3 and 631 nM on Integrin alpha-V/beta-6. Moreover, the pIC50 was 7.3 in [1] and 5.6 in series [2].

For `O=C(O)CC(Nc1cnc(OCCc2ccc3c(n2)NCCC3)nc1)c1ccc(Cl)cc1` (racemic), the IC50 is 7.94 nM on Integrin alpha-V/beta-3 and 251 nM on Integrin alpha-V/beta-6. Also, the negative logarithm of the IC50 (pIC50) in [1] was found to be 8.2; in series [2], 6.1.

For `O=C(O)CC(Nc1ccc(OCCc2ccc3c(n2)NCCC3)cn1)c1ccc(CN2CCOCC2)cc1` (racemic), the 50% inhibitory concentration (IC50) on Integrin alpha-V/beta-3 is 3.16 nM; on Integrin alpha-V/beta-6, 31.6 nM. Further, the results for the negative-log IC50 (pIC50) in [1] and in series [2] were 8.2 and 6.9, respectively.

`O=C(O)CC(Nc1ccc(OCCc2ccc3c(n2)NCCC3)cn1)c1ccc(Oc2ccccc2)cc1` (racemic): the half-maximal inhibitory concentration (IC50) is 2 nM at Integrin alpha-V/beta-3 and 12.6 nM at Integrin alpha-V/beta-6. Also, the pIC50 in [1] came to 8.5; in series [2], 7.1.

For the compound `O=C(O)CC(Nc1ccc(OCCc2ccc3c(n2)NCCC3)cn1)c1cccc(CN2CCOCC2)c1` (racemic), the IC50 at Integrin alpha-V/beta-3 is 3.98 nM; on Integrin alpha-V/beta-6 it was 63.1 nM. Besides, the figures for the negative logarithm of the IC50 (pIC50) in series [1] and in [2] were 8.5 and 7.2, respectively.

For the compound `O=C(O)CC(Nc1ccc(OCCc2ccc3c(n2)NCCC3)cn1)c1cc(C2CC2)cc(C2CC2)c1` (racemic), the IC50 on Integrin alpha-V/beta-3 was 126 nM; on Integrin alpha-V/beta-6 it was 316 nM. Moreover, the pIC50 in series [1] was found to be 7; in [2] it was 6.9.

For the compound `O=C(O)CC(Nc1ccc(OCCc2ccc3c(n2)NCCC3)nc1)c1ccc(Cl)cc1` (racemic), the IC50 was 39.8 nM at Integrin alpha-V/beta-3 and 1000 nM at Integrin alpha-V/beta-6. Further, the pIC50 in series [1] came to 7.3; in series [2] it was 5.6.

`O=C(O)CC(Nc1ccc(OCCc2ccc3c(n2)NCCC3)cc1)c1cccc(F)c1` (racemic): the half-maximal inhibitory concentration (IC50) at Integrin alpha-V/beta-3 was 2 nM; on Integrin alpha-V/beta-6, 100 nM. The values for the pIC50 in series [1] and in [2] were 8.8 and 6.4, respectively.

As for `O=C(O)CC(Nc1ccc(OCCc2ccc3c(n2)NCCC3)cn1)c1cccc(Br)c1` (racemic), the 50% inhibitory concentration (IC50) at Integrin alpha-V/beta-3 was 5.01 nM; on Integrin alpha-V/beta-6 it was 31.6 nM. In addition, the negative logarithm of the IC50 (pIC50) in series [1] came to 8.4; in [2] it was 7.2.

Take `O=C(O)CC(Nc1ccc(OCCc2ccc3c(n2)NCCC3)nn1)c1cccc(Cl)c1` (racemic): the IC50 is 3.16 nM at Integrin alpha-V/beta-3 and 20 nM at Integrin alpha-V/beta-6. Further, the pIC50 worked out at 8.5 in series [1] and 7.6 in [2].

On to `O=C(O)CC(Nc1ncc(OCCc2ccc3c(n2)NCCC3)cn1)c1ccc(Cl)cc1` (racemic), for which the results for the IC50 on Integrin alpha-V/beta-3 and on Integrin alpha-V/beta-6 were 1.26 nM and 126 nM, respectively. The negative-log IC50 (pIC50) in [1] stood at 9; in series [2], 7.2.

Regarding `O=C(O)CC(Nc1cnc(OCCc2ccc3c(n2)NCCC3)cn1)c1ccc(Cl)cc1` (racemic), the concentration for half-maximal inhibition (IC50) at Integrin alpha-V/beta-3 was 12600 nM; on Integrin alpha-V/beta-6 it was 19500 nM. Moreover, the pIC50 in series [1] is reported as 4.9; in series [2], 4.5.

In the case of `O=C(O)CC(Nc1ccc(OCCc2ccc3c(n2)NCCC3)cn1)c1ccc(C(F)(F)F)cc1` (racemic), the IC50 on Integrin alpha-V/beta-3 was 7.94 nM; on Integrin alpha-V/beta-6 it was 79.4 nM. For the same compound, the results for the pIC50 in series [1] and in series [2] were 8.1 and 6.7, respectively.

As for `O=C(O)CC(Nc1ccc(OCCc2ccc3c(n2)NCCC3)cn1)c1cccc(Cl)c1` (racemic), the concentration for half-maximal inhibition (IC50) was 6.31 nM on Integrin alpha-V/beta-3 and 50.1 nM on Integrin alpha-V/beta-6. The negative-log IC50 (pIC50) in series [1] is 8.2; in series [2], 7.1.

In the case of `O=C(O)CC(Nc1ccc(OCCc2ccc3c(n2)NCCC3)nn1)c1ccc(Cl)cc1` (racemic), the IC50 on Integrin alpha-V/beta-3 was 2 nM; at Integrin alpha-V/beta-6 it was 25.1 nM. The pIC50 in series [1] is on record as 8.5; in series [2], 7.5.

On to `O=C(O)CC(Nc1ncc(OCCc2ccc3c(n2)NCCC3)cn1)c1cccc(Cl)c1` (racemic), for which the IC50 on Integrin alpha-V/beta-3 is 5.01 nM; at Integrin alpha-V/beta-6 it was 158 nM. Further, the negative logarithm of the IC50 (pIC50) in series [1] is 8.3; in series [2], 6.6.

With `O=C(O)CC(Nc1ccc(OCCc2ccc3c(n2)NCCC3)cn1)c1cccc(F)c1` (racemic), the concentration for half-maximal inhibition (IC50) on Integrin alpha-V/beta-3 is 2.51 nM; on Integrin alpha-V/beta-6, 79.4 nM. Further, the pIC50 in series [1] is 8.4; in [2], 6.8.

For `O=C(O)CC(Nc1ccc(OCCc2ccc3c(n2)NCCC3)cn1)c1cccc(C2CC2)c1` (racemic), in series [3], the clearance came to 8 mL/min/kg. For the same compound, the IC50 at Integrin alpha-V/beta-3 was 3.98 nM; on Integrin alpha-V/beta-6, 15.8 nM. Also, in series [4], the half-life (as a rule, the time in which the quantity being followed falls by half) is 1.8 h. The figures for the pIC50 in series [1] and in series [2] were 8.4 and 7.4, respectively. In addition, the Papp at 3 h in series [5] was determined as 8 ×10⁻⁶ cm/s. Further, the Vd in series [6] turned out to be 0.5 L/kg. Also, in series [7], the bioavailability (commonly the share of a dose that reaches the circulation, judged against a reference dose that is usually intravenous) came to 98%.

For the compound `O=C(O)CC(Cc1ccc(OCCc2ccc3c(n2)NCCC3)cc1)c1ccccc1` (racemic), the results for the IC50 at Integrin alpha-V/beta-3 and on Integrin alpha-V/beta-6 were 2 nM and 1260 nM, respectively. The pIC50 in [1] came out at 8.7; in series [2] it was 5.8.

Consider `O=C(O)CC(Nc1ccc(OCCc2ccc3c(n2)NCCC3)cn1)c1ccc(Cl)cc1` (racemic), for which the half-inhibitory concentration (IC50) on Integrin alpha-V/beta-3 was 3.16 nM; at Integrin alpha-V/beta-6, 39.8 nM. The pIC50 in [1] amounted to 8.4; in series [2], 6.9.

For `O=C(O)CC(Nc1cnc(OCCc2ccc3c(n2)NCCC3)cn1)c1cccc(Cl)c1` (racemic), the values for the IC50 at Integrin alpha-V/beta-3 and on Integrin alpha-V/beta-6 were 5010 nM and 12600 nM, respectively. The values for the negative logarithm of the IC50 (pIC50) in series [1] and in [2] were 5.3 and 4.9, respectively.
